PubChem BioAssay
Calls of active or inactive are those of the source.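 The calls were made as follows, unless noted: active = inhibition at or above 50% relative to wild type and mutant plate controls; inactive = inhibition below 50%.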

How the values were obtained:
[1] = inhibitors of TNFa-induced NFkB p65 translocation, primary screen, imaging, HUVEC, MLSMR starter and 10KST1 sets (AID 438;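 active = inhibition above 20% together with a positive visual image hit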;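 also: compound added about 3h40 before a 20 min TNFalpha stimulation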;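 as to inhibition: signal is the nuclear over cytoplasmic p65 intensity ratio per well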); conditions: HUVEC TNFa-induced p65 nuclear translocation; cell count: measured here: nuclei count (cytotoxicity indicator), at 2.08 µM; inhibition: at 2 µM, stronger effect = higher value, 0% TNFa-plus-vehicle, 100% no-TNFa wells
[2] = endothelial E-selectin expression blockers – imaging, HUVEC, immunofluorescence, MLSMR starter and 10KST1 sets, primary screen (AID 487;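 active = visually confirmed hit in the image check and inhibition above 20%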;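 as to inhibition: signal is fraction of cell area covered by stained E-selectin grains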;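 as to nuclei count: 100% = median nuclei count of all wells on the same plate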); conditions: HUVEC TNFalpha-induced E-selectin immunofluorescence imaging, at 2 µM; inhibition: stronger effect = higher value; nuclei count: measured here: cell number, toxicity
[3] = Primary imaging screen for DUSP6 inhibitors that restore phospho-Erk in transfected HeLa cells, chemical complementation (AID 609;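 active = compounds giving at least 50% inhibition in the cell-based MKP-3 phosphatase rescue imaging test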;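 as to inhibition: phospho-Erk level distribution per well compared with pooled transfected vehicle control wells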); conditions: HeLa MKP-3 transfected, phospho-Erk imaging KS statistic, at 10 µM, cells stimulated with TPA for 15 min
[4] = biological target: Dual specificity protein phosphatase 6 (Homo sapiens) (UniProt Q16828); assay: as above; conditions: HeLa MKP-3 transfected, phospho-Erk imaging KS statistic; at 10 µM; stronger effect = higher value; cells stimulated with TPA for 15 min
Dual specificity protein phosphatase 6 (Homo sapiens), sequence (Q16828 whole entry, looked up): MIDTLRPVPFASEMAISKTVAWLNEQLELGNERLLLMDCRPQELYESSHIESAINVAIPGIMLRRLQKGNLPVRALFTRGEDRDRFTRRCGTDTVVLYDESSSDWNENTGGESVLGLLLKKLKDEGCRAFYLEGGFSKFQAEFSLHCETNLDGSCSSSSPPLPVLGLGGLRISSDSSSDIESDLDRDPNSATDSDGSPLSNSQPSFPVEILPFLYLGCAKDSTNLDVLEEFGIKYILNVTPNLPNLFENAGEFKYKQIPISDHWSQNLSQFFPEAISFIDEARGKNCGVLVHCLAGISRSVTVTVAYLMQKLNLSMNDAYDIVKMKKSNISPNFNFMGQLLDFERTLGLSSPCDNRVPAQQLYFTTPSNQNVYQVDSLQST

[5] = biological target: Voltage-gated potassium channel subunit beta-2 (Rattus norvegicus) (UniProt P62483); assay: inhibitors of rat Kvbeta2 reductase activity – biochemical, NADPH fluorescence, primary screen (AID 622;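 active = fluorescence slope higher than the sample average by over 3 SD, cut at about -0.22 in these data, passing the limit was not always enough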;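 also: slope of raw intensity against log time taken from 70 to 1610 s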); conditions: recombinant KvBeta, 4-cyanobenzaldehyde reduction, at 10 µM, stronger effect = higher value
Voltage-gated potassium channel subunit beta-2 (Rattus norvegicus), sequence (P62483 whole entry, looked up): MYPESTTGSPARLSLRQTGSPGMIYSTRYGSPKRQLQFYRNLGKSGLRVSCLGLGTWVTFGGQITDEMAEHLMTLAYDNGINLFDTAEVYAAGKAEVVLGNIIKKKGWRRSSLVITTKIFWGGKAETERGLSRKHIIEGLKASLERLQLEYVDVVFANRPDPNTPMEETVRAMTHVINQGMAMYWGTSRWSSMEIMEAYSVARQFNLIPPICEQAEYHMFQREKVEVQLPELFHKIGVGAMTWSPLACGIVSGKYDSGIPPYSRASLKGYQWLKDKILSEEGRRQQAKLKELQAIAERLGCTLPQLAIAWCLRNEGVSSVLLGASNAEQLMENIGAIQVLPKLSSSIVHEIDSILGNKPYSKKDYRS

[6] = biological target: Voltage-gated potassium channel subunit beta-2 (Rattus norvegicus) (UniProt P62483); assay: enhancers of rat Kvbeta2 NADPH turnover – biochemical, NADPH fluorescence, primary screen (AID 623;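 active = NADPH fluorescence slope more negative than the mean of all samples by about 3 SD, 99.7% confidence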;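 also: fluorescence intensity change per second fitted from 20 to 320 s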); conditions: Recombinant KvBeta, NADPH fluorescence decrease slope, 10 min; at 10 µM; stronger effect = lower value
[7] = biological target: Alpha-2C adrenergic receptor (Homo sapiens) (UniProt P18825); assay: compounds altering alpha2C-coupled GIRK flux – cell-based, HEK293 alpha2C/GIRK1/2, thallium flux, primary screen (AID 624;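 active = fluorescence slope after compound addition differing from the mean of all screened samples at 99.7% confidence, in either direction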;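 also: slope of fluorescence ratio to pre-addition baseline per second over 15 to 24 s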); conditions: thallium flux BTC fluorescence, at 10 µM, actives lie on both sides
Alpha-2C adrenergic receptor (Homo sapiens), sequence (P18825 whole entry, looked up): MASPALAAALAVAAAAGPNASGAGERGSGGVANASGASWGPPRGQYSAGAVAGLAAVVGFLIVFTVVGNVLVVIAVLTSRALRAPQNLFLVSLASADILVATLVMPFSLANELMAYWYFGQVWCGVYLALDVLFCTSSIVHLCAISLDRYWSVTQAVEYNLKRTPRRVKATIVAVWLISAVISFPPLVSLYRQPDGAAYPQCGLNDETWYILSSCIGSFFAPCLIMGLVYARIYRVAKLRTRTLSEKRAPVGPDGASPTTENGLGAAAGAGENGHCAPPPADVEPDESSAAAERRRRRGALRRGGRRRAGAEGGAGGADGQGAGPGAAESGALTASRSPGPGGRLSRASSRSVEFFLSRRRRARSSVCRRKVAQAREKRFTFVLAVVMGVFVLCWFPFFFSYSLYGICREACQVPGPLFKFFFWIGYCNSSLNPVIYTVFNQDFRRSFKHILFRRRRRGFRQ

[8] = inhibitors of larval lipid processing in zebrafish, primary screen, whole organism, PED6 fluorescence, gall bladder and intestine (AID 686;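 active = a full or partial loss of lipid-probe fluorescence in the fish gall bladder, intestine or both, judged by eye; inactive = no fluorescence loss, or compound toxic to the fish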;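 also: larvae 5 to 7 days old with five fish per well; signal comes from phospholipase A2 cleavage of quenched PED6 carried via bile; overnight exposure to compound and PED6 before scoring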); conditions: Zebrafish larvae PED6 lipid processing, fluorescence scoring; screened at 20 µM (by protocol)
Outline: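 System: live zebrafish larvae aged 5-7 days, whole organism; measure: graded gall bladder and intestinal fluorescence inhibition per well; incubation: overnight exposure; reagent: ingested quenched lipid PED6 at 100 nM; signal: By-eye fluorescence microscopy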

[9] = loss of swimming-algae plug formation – whole organism, Chlamydomonas reinhardtii, WT vs cilia-less mutant, absorbance, 96-well, primary screen (AID 463189); conditions: Chlamydomonas reinhardtii gravitaxis, OD600 absorbance, 2 days; at 10 µM; stronger effect = higher value;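 also: 0% = wild type cc124 cells in DMSO and 100% = ciliumless bld1 mutant cells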
[10] = measured here: cell density z-score
[11] = measured here: nuclear c-Myc green intensity z-score
[12] = measured here: nuclear pErk red intensity z-score, stronger effect = higher value

Row | Structure (SMILES) | cell count [1] | inhibition [1] | inhibition [2] | nuclei count [2] [%] | z-score [3, 10] | z-score [3, 11] | z-score [3, 12] | inhibition [4] | fluorescence slope [5] | NADPH fluorescence slope [6] | slope [7] | outcome [8] | inhibition [9]
1 | Cc1c(N2C(=O)SC(CC(=O)O)C2=O)c(=O)n(-c2ccccc2)n1C (stereo not drawn) | 500 | 1.9% (inactive) | -80.6% (inactive) | 128 | -1.16 | -0.83 | -0.709 | -10.5% (inactive) | -0.518 (inactive) | -3.7e-05 (inactive) | 0.00585 (inactive) | inactive | -1.65% (inactive)
2 | c1ccc(N2CCN(c3nc(NCc4ccco4)c4ccccc4n3)CC2)cc1 | 579 | 0.1% (inactive) | -25.4% (inactive) | 219 | 0.527 | -0.848 | 2.43 | -4.7% (inactive) | -0.35 (inactive) | -2.5e-05 (inactive) | 0.00337 (inactive) | inactive | 35.9% (inactive)
3 | CCCOc1ccc(C(C)=O)cc1CSCCC#N | 298 | -26.4% (inactive) | -186% (inactive) | 136 | -0.222 | -1.52 | 0.779 | 7.01% (inactive) | -0.462 (inactive) | -0.000379 (inactive) | 0.00586 (inactive) | inactive | 17.2% (inactive)
4 | c1csc(Cc2nn3c(-c4ccncc4)nnc3s2)c1 | 669 | -1.9% (inactive) | -17.9% (inactive) | 159 | 0.0409 | 0.511 | -0.101 | -6.06% (inactive) | -0.412 (inactive) | -0.000115 (inactive) | 0.00514 (inactive) | inactive | 8.13% (inactive)
5 | O=C(O)CC(C(=O)N(c1ccccc1)c1ccccc1)N1CCOCC1 (stereo not drawn) | 498 | -4.7% (inactive) | -103% (inactive) | 118 | -1.14 | 0.849 | 1.75 | -7.01% (inactive) | -0.576 (inactive) | -4e-05 (inactive) | 0.00573 (inactive) | inactive | -20.4% (inactive)
6 | O=C1CCC(=O)N1c1nc2nc(-c3ccccc3)cc(-c3ccccc3)n2n1 | 360 | -6.9% (inactive) | -15.6% (inactive) | 91 | -0.411 | 1.12 | 0.232 | 5.42% (inactive) | -0.467 (inactive) | -3e-05 (inactive) | 0.00473 (inactive) | inactive | 46.1% (inactive)
7 | CCC(=O)OC1=C2C(=Nc3c(c(=O)n(C)c(=O)n3C)C2c2ccccc2)c2ccccc21 (stereo not drawn) | 509 | -2.9% (inactive) | -57.1% (inactive) | 75.2 | -0.341 | 0.242 | 0.679 | 1.9e-07% (inactive) | -0.505 (inactive) | -5.2e-05 (inactive) | 0.00546 (inactive) | inactive | 15.5% (inactive)
8 | CC(C)CC(NC(=O)OC(C)(C)C)C(=O)NCc1ccccc1 (stereo not drawn) | 626 | -12.9% (inactive) | -28.9% (inactive) | 156 | 1.56 | -1.58 | 0.0751 | 5.57% (inactive) | -0.475 (inactive) | -0.000315 (inactive) | 0.00412 (inactive) | inactive | 1.86% (inactive)
9 | O=c1[nH]c(CN2CCCCC2)nc2c1C1(CCCC1)Cc1ccccc1-2 | 414 | -0.5% (inactive) | -29.1% (inactive) | 101 | 0.73 | -0.701 | -0.0539 | -1.12% (inactive) | -0.233 (inactive) | -8.8e-06 (inactive) | 0.00603 (inactive) | inactive | -2.89% (inactive)
10 | COCCN(C(=O)Nc1ccccc1)c1ccccc1C | 443 | -5.7% (inactive) | -107% (inactive) | 186 | -1.02 | -0.17 | -0.3 | -3.95% (inactive) | -0.32 (inactive) | 6.1e-06 (inactive) | 0.00472 (inactive) | inactive | -5.98% (inactive)
11 | O=C1CC(NCc2ccc3c(c2)OCO3)C(=O)N1Cc1ccc2c(c1)OCO2 (stereo not drawn) | 521 | 5.6% (inactive) | -127% (inactive) | 139 | 0.834 | 0.684 | -0.627 | 15.8% (inactive) | -0.505 (inactive) | -3.7e-05 (inactive) | 0.00655 (inactive) | inactive | 17.7% (inactive)
12 | COCCNc1cc(C)c(C#N)c2nc3ccccc3n12 | 564 | 2.6% (inactive) | -78.8% (inactive) | 108 | -2.44 | 1.04 | -1.31 | 13.9% (inactive) | -0.383 (inactive) | 1.2e-06 (inactive) | 0.00535 (inactive) | inactive | -12.3% (inactive)
13 | CC1(C)Cc2nc(N)c(C(=O)NCCO)cc2CO1 | 668 | -10.5% (inactive) | 15.2% (inactive) | 184 | -0.73 | 0.225 | 0.421 | -3.98% (inactive) | -0.476 (inactive) | -3e-05 (inactive) | 0.00417 (inactive) | inactive | 6.5% (inactive)
14 | CCCC(=O)Nn1cnc2c(c1=O)C1(CCCC1)Cc1ccccc1-2 | 558 | -2.6% (inactive) | -157% (inactive) | 108 | -0.794 | -0.594 | -0.952 | 11.9% (inactive) | -0.327 (inactive) | 2.7e-05 (inactive) | 0.00422 (inactive) | inactive | -19.9% (inactive)
15 | COc1cccc(C2=CC(c3ccccc3)n3nnnc3N2)c1 (stereo not drawn) | 586 | 22.3% (inactive) | -12.1% (inactive) | 120 | 0.0896 | 0.142 | -0.691 | -7.01% (inactive) | -0.275 (inactive) | 1.9e-05 (inactive) | 0.00526 (inactive) | inactive | 22.4% (inactive)
16 | CNc1nc(C)c(C#N)cc1C(C)=O | 481 | -11.7% (inactive) | 8.2% (inactive) | 166 | 0.906 | -0.478 | -0.65 | 5.65% (inactive) | -0.513 (inactive) | -9.4e-05 (inactive) | 0.00563 (inactive) | inactive | 26.6% (inactive)
17 | CN1CCN(c2ncnc3c2[nH]c2ccc(F)cc23)CC1 | 330 | -15.6% (inactive) | -17.5% (inactive) | 64.2 | -0.484 | 0.264 | -0.525 | -8.76% (inactive) | -0.382 (inactive) | -8e-05 (inactive) | 0.00525 (inactive) | inactive | 32.3% (inactive)
18 | COc1ccc(CCNc2nc3c(c(=O)n(C)c(=O)n3C)n2C)cc1OC | 604 | -9.9% (inactive) | -63.1% (inactive) | 146 | 1.46 | -0.0832 | 0.95 | -4.27% (inactive) | -0.425 (inactive) | -6e-05 (inactive) | 0.00693 (inactive) | inactive | -4.62% (inactive)
19 | COc1cccc(OCCN2CCN(c3ncnc4c3cnn4-c3ccccc3)CC2)c1 | 555 | -23.4% (inactive) | -98.5% (inactive) | 166 | 0.225 | -1.36 | 0.0914 | -11.5% (inactive) | -0.519 (inactive) | -3.9e-05 (inactive) | 0.00443 (inactive) | inactive | 48.3% (inactive)
20 | CCOC(=O)CSc1nc(N)c(C#N)c(-c2ccc(OC)cc2)c1C#N | 475 | 1.6% (inactive) | -88.5% (inactive) | 127 | 0.441 | 1.58 | 1.28 | 24.7% (inactive) | -0.52 (inactive) | -3.8e-05 (inactive) | 0.00551 (inactive) | inactive | -7.05% (inactive)
21 | COc1c(O)ccc2cnn(-c3ccccc3C)c(=O)c12 | 557 | -2.9% (inactive) | -53.4% (inactive) | 180 | -1.01 | 0.966 | 0.382 | 9.61% (inactive) | -0.35 (inactive) | -1.2e-05 (inactive) | 0.00472 (inactive) | inactive | 1.71% (inactive)
22 | CNC(=O)Nc1cccc(NC(=O)NC)n1 | 351 | -2.8% (inactive) | -90.3% (inactive) | 164 | 0.612 | 0.757 | -1.65 | 11.4% (inactive) | -0.456 (inactive) | -0.000144 (inactive) | 0.00525 (inactive) | inactive | -3.2% (inactive)
23 | CN(C)c1nc2n(c(=O)n1)C(C#N)CS2 (stereo not drawn) | 364 | -3.1% (inactive) | -192% (inactive) | 105 | 0.947 | -1.21 | -1.65 | 13.2% (inactive) | -0.438 (inactive) | -5.8e-06 (inactive) | 0.00693 (inactive) | inactive | -3.08% (inactive)
24 | c1ccc(OCc2nn3c(-c4ccco4)nnc3s2)cc1 | 654 | 3.2% (inactive) | -139% (inactive) | 156 | 2.72 | -1.05 | -0.302 | 11.9% (inactive) | -0.417 (inactive) | -0.000108 (inactive) | 0.00597 (inactive) | inactive | 7.84% (inactive)
25 | O=C1c2ccccc2S(=O)(=O)N1CC(O)COc1ccc(Cl)cc1 (stereo not drawn) | 354 | -14.1% (inactive) | -291% (inactive) | 97 | 0.633 | 0.437 | -1.99 | 1.75% (inactive) | -0.439 (inactive) | -8.9e-06 (inactive) | 0.00476 (inactive) | inactive | 1.18% (inactive)
26 | COc1cccc(-c2nnc3sc(-c4ccc(Cl)cc4)nn23)c1 | 588 | 3.2% (inactive) | 19.9% (inactive) | 102 | 0.426 | -0.269 | 0.00297 | -4.27% (inactive) | -0.385 (inactive) | -1.5e-05 (inactive) | 0.00661 (inactive) | inactive | 5.02% (inactive)
